Converted amounts (≈) assume the structure as drawn.
Columns and labels:
[1] = tested on: Mycobacterium tuberculosis; experiment: Antituberculosis activity against Mycobacterium tuberculosis Erdman by microplate alamar blue assay; type: functional
Summary of the method: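 MIC read by microplate Alamar Blue assay against virulent M. tuberculosis Erdman (ATCC 35801). Rifampin served as positive control. Crude fractions were scored as percent inhibition at several concentrations, and pure isolates as MICs.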

[2] = tested on: Vero; experiment: Cytotoxicity against african green monkey Vero cells; type: cell-based; details: chlorocebus sabaeus
Summary of the method: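 IC50 in Vero cells, run alongside the MIC assay. Test concentrations were at or below 1% of the maximum achievable stock concentration in DMSO.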

[3] = Selectivity index, ratio of IC50 for african green monkey Vero cells to MIC for Mycobacterium tuberculosis Erdman; type: functional
[4] = tested on: Mycobacterium tuberculosis; experiment: Antituberculosis activity against Mycobacterium tuberculosis H37Ra by microplate alamar blue assay; type: functional

C=C[C@@](C)(O)CC[C@@H](O)[C@]1(C)CC[C@H](C(C)(C)O)O1 (relative stereo) [NEROPLOFUROL]
MIC [1]: > 128 µg/mL | Activity [2]: Non-toxic

C=C[C@@H](O)C#CC#C[C@@H](O)/C=C\CCCCCCC [FALCARINDIOL]
MIC [1]: 6.2 µg/mL (≈ 23.8 µM) | Activity [2]: Non-toxic

C=CC1(C)CC/C=C(/C)CCC(C(C)(C)O)O1 (stereo not given) [NEROPLOMACROL]
MIC [1]: > 128 µg/mL | Activity [2]: Non-toxic

CCCCCCC/C=C\[C@H](O)C#CC#C[C@@H](O)CC [OPLOPANDIOL]
MIC [1]: 61.5 µg/mL (≈ 234 µM) | Activity [2]: Non-toxic | Selectivity Index [3]: 6.2

c1cc2c(cc1[C@H]1OC[C@H]3[C@@H]1CO[C@@H]3c1ccc3c(c1)OCO3)OCO2 [SESAMIN]
MIC [4]: > 200 µg/mL
